Data: ChEMBL document CHEMBL1155327, “2,4-Diamino-quinazolines as inhibitors of beta-catenin/Tcf-4 pathway: Potential treatment for colorectal cancer” (Bioorg Med Chem Lett, 2009)
≈ marks a conversion by molar mass, not a printed value.

Assays:
[1] = target: Catenin beta-1 (Homo sapiens) (UniProt P35222); test: Inhibition of Beta-catenin/Tcf-4 pathway in human Tcf22C11 cell assessed as inhibition of reporter activity by cell-based reporter assay
[2] = target: Catenin beta-1 (Homo sapiens) (UniProt P35222); test: Inhibition of Beta-catenin/Tcf-4 pathway in human Tcf 33.13 cell assessed as inhibition of reporter activity by cell-based reporter assay
[3] = Cytotoxicity against human SV5A8 cells; assay type: functional, cell-based
How it was run: (§1)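 Reporter cell lines 22C11 and 33.13 with control line 5A8; IC50 from means of at least two experiments; toxicity flagged as the minimal dose where cell killing appeared by Renilla luciferase signal.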

[4] = Inhibition of […]/Tcf-4 pathway in human Tcf 33.13 cell assessed as inhibition of reporter activity by cell-based reporter assay; assay type: functional
How it was run: as §1

[5] = Inhibition of […]/Tcf-4 pathway in human Tcf22C11 cell assessed as inhibition of reporter activity by cell-based reporter assay; assay type: functional
How it was run: as §1

[6] = Plasma concentration in nude mouse at 50 mg/kg, po after 8 hrs; assay type: ADME, organism-based; set-up: dose 50 mg/kg, route oral
How it was run: (§2)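 Tumour-bearing nude mice (n = 4) given one oral dose (50 or 200 mg/kg); plasma and tumour drug concentrations (ng/mL) measured 8 h after dosing; tumour/plasma ratio calculated from these.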

[7] = Ratio of Drug level in tumor to mouse plasma at 50 mg/kg, po
How it was run: as §2

[8] = Oral bioavailability in mouse at 25 mg/kg; assay type: ADME, organism-based; conditions: in vivo
How it was run: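 Female nude mice dosed orally at 25 mg/kg; oral bioavailability (%) determined from pharmacokinetic study.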

[9] = Drug level in tumor of nude mouse bearing HT29 or HCT116 cells at 50 mg/kg, po after 8 hrs; assay type: ADME, organism-based, Neoplasm, HCT-116; set-up: dose 50 mg/kg, route oral; conditions: read-out: Ct
How it was run: as §2

[10] = Aqueous solubility at pH 7.4; assay type: physicochemical
How it was run: (§3)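 Water solubility measured in µg/mL at pH 7.4 and at pH 3.0.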

HT-29 = test: Antitumor activity against human HT-29 cells xenografted in nude mouse assessed as tumor growth inhibition at 200 mg/kg, po after 17 days; assay type: functional; conditions: HT-29, 408 h, read-out: TGI
How it was run: (§4)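 Nude mice carrying subcutaneous HT29 or HCT116 tumours; oral dosing at 25, 50, 100 or 200 mg/kg once daily for 17 days; tumour volume measured; growth inhibition assessed at end of treatment.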

[11] = Ratio of Drug level in tumor to mouse plasma at 200 mg/kg, po
How it was run: as §2

[12] = Aqueous solubility at pH 3; assay type: physicochemical
How it was run: as §3

HCT-116 = test: Antitumor activity against human HCT116 cells xenografted in nude mouse assessed as tumor growth inhibition at 200 mg/kg, po after 17 days; assay type: functional; conditions: HCT-116, 408 h, read-out: TGI
How it was run: as §4

[13] = Plasma concentration in mouse at 200 mg/kg, po after 8 hrs; assay type: ADME, organism-based; set-up: dose 200 mg/kg, route oral
How it was run: as §2

[14] = Drug level in tumor of nude mouse bearing HT29 or HCT116 tumor at 200 mg/kg, po after 8 hrs; assay type: ADME, organism-based, Neoplasm; set-up: dose 200 mg/kg, route oral; conditions: read-out: Ct
How it was run: as §2

Structure (SMILES) | IC50 [1] [nM] | IC50 [2] [nM] | IC50 [3] [nM] | other results
Cc1ccc2c(NCc3ccc(NC(=O)C4CCN(Cc5ccccc5)CC4)cc3)nc(N3CCC(N4CCCC4)CC3)nc2c1 | 960 | 850 | > 8090 | 
Cc1ccc2c(NCc3ccc(NC(=O)C4CCN(Cc5ncc[nH]5)CC4)cc3)nc(N(C)C)nc2c1 | > 20000 | > 20000 | > 20000 | 
Cc1ccc2c(NCc3ccc(NC(=O)C4CCN(C)CC4)cc3)nc(N(C)C)nc2c1 | 1920 | 1670 | > 17300 | 
COc1ccc(CN2CCC(C(=O)Nc3ccc(CNc4nc(N(C)C)nc5cc(C)ccc45)cc3)CC2)cc1 | 520 | 450 | > 6180 | 
Cc1ccc2c(NCc3ccc(NC(=O)C4CCN(Cc5ccc(Cl)cn5)CC4)cc3)nc(N(C)C)nc2c1 |  |  | > 5400 | IC50 [4]: 410 nM; IC50 [5]: 570 nM
Cc1ccc2c(NCc3ccc(NC(=O)C4CCN(Cc5ccccc5)CC4)cc3)nc(N3CCCC3)nc2c1 | 660 | 790 | > 7790 | 
Cc1ccc2c(NCc3ccc(NC(=O)C4CCN(Cc5ccccc5)CC4)cc3)nc(N3CCC3)nc2c1 | 1000 | 800 | > 8500 | 
Cc1ccc2c(NCc3ccc(NC(=O)C4CCN(Cc5ccc(Cl)cc5)CC4)cc3)nc(N(C)C)nc2c1 | 390 | 320 | > 3180 | 
Cc1ccc2c(NCc3ccc(NC(=O)C4CCN(C5CCCCC5)CC4)cc3)nc(N(C)C)nc2c1 | 750 | 810 | > 8320 | 
Cc1ccc2c(NCc3ccc(NC(=O)C4CCN(Cc5ccc(F)cc5)CC4)cc3)nc(N(C)C)nc2c1 | 220 | 190 | > 4820 | concentration at 8 h [6]: 440 ng/mL; Ratio [7]: 220; bioavailability [8]: 46%; concentration at 8 h [9]: 70300 ng/mL
Cc1ccc2c(NCc3ccc(NC(=O)C4CCN(CC(C)C)CC4)cc3)nc(N(C)C)nc2c1 | 650 | 960 | > 10500 | 
CCNc1nc(NCc2ccc(NC(=O)C3CCN(Cc4ccccc4)CC3)cc2)c2ccc(C)cc2n1 | 1380 | 1130 | > 2140 | 
Cc1ccc2c(NCc3ccc(NC(=O)C4CCN(Cc5cccc(F)c5)CC4)cc3)nc(N(C)C)nc2c1 | 330 | 350 | > 4170 | 
CCCCN1CCC(C(=O)Nc2ccc(CNc3nc(N(C)C)nc4cc(C)ccc34)cc2)CC1 | 1470 | 1170 | > 10500 | 
Cc1ccc2c(NCc3ccc(NC(=O)C4CCN(Cc5ccc(F)cc5Cl)CC4)cc3)nc(N(C)C)nc2c1 | 520 | 210 | > 5910 | 
Cc1ccc2c(NCc3ccc(NC(=O)C4CCN(Cc5ccccc5)CC4)cc3)nc(N(C)C)nc2c1 | 740 | 760 | > 7050 | solubility [10]: 43 µg/mL (≈ 84.5 µM); inhibition in vivo at 200 mg/kg (HT-29): 20%; bioavailability [8]: 41%; Ratio [11]: 40; solubility [12]: > 100 µg/mL; inhibition in vivo at 200 mg/kg (HCT-116): 20%; concentration at 8 h [13]: 2970 ng/mL; concentration at 8 h [14]: 90700 ng/mL
Cc1ccc(CN2CCC(C(=O)Nc3ccc(CNc4nc(N(C)C)nc5cc(C)ccc45)cc3)CC2)cc1 | 470 | 500 | > 4150 | 
Cc1ccc2c(NCc3ccc(NC(=O)C4CCN(Cc5ccccc5)CC4)cc3)nc(N3CCN(C)CC3)nc2c1 | 1580 | 1320 | > 17700 | 
Cc1ccc2c(NCc3ccc(NC(=O)C4CCN(Cc5ccccc5)CC4)cc3)nc(N3CCN[C@@H](C)C3)nc2c1 | 1920 | 1460 | > 8860 | 
CCN1CCN(c2nc(NCc3ccc(NC(=O)C4CCN(Cc5ccccc5)CC4)cc3)c3ccc(C)cc3n2)CC1 | 1260 | 1120 | > 13000 | 
CNc1nc(NCc2ccc(-c3ccccc3C(=O)OC)cc2)c2ccccc2n1 | 600 |  |  | 
Cc1ccc2c(NCc3ccc(NC(=O)C4CCN(Cc5ccccc5)CC4)cc3)nc(N3CCCCCC3)nc2c1 | 1040 | 960 | > 6880 | 
Cc1ccc2c(NCc3ccc(NC(=O)C4CCN(Cc5ccccc5)CC4)cc3)nc(N(C)CCCN(C)C)nc2c1 | 1410 | 1310 | > 8620 | 
Cc1ccc2c(NCc3ccc(NC(=O)C4CCN(Cc5ccccc5)CC4)cc3)nc(N3CCNC(CCO)C3)nc2c1 (configuration not stated) | 2270 | 2120 | > 8420 | 
Cc1ccc2c(NCc3ccc(NC(=O)C4CCN(Cc5ccccc5)CC4)cc3)nc(N(C)CCN(C)C)nc2c1 | 2260 | 1440 | > 8830 | 
Cc1ccc2c(NCc3ccc(NC(=O)C4CCN(C(=O)OC(C)(C)C)CC4)cc3)nc(N(C)C)nc2c1 | 760 | 850 | > 4820 | 
Cc1ccc2c(NCc3ccc(NC(=O)C4CCN(Cc5ccccc5F)CC4)cc3)nc(N(C)C)nc2c1 | 530 | 320 | > 6670 | 
Cc1ccc2c(NCc3ccc(NC(=O)C4CCN(Cc5ccco5)CC4)cc3)nc(N(C)C)nc2c1 | 1830 | 1930 | > 20000 | 
Cc1ccc2c(NCc3ccc(NC(=O)C4CCN(Cc5ccncc5)CC4)cc3)nc(N(C)C)nc2c1 |  |  | > 8070 | IC50 [4]: 900 nM; IC50 [5]: 1180 nM
